Tests used:
Format in all cases: functional
Bacteroides ovatus = assay: Antibacterial activity against Bacteroides ovatus isolated from patient with diabetic foot infection after 44 to 48 hrs by agar dilution method
How it was run: (§1)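 CLSI M11-A7 agar dilution: serial twofold drug dilutions made on the test day and added to molten agar. Spots of 10^5 CFU were applied by replicator, with drug-free control plates inoculated before and after each set. Incubation was 44 to 48 h at 37°C in an anaerobic chamber. MIC was the lowest concentration giving no growth or a marked change in growth versus controls.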

Parvimonas micra [1] = assay: Antibacterial activity against Peptostreptococcus micros isolated from patient with diabetic foot infection assessed as percent resistant isolates after 44 to 48 hrs by agar dilution method
How it was run: (§2)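 Agar dilution per CLSI M11-A7. Twofold drug dilutions made on the test day and added to molten agar. Replicator-applied inoculum of 10^5 CFU/spot. Drug-free control plates inoculated before and after each drug set. Incubation at 37°C for 44 to 48 h, anaerobic chamber. MIC taken as the lowest concentration giving no growth or a marked change in growth versus controls.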

[2] = test system: Parabacteroides distasonis; assay: Antibacterial activity against Parabacteroides distasonis isolated from patient with diabetic foot infection assessed as percent resistant isolates after 44 to 48 hrs by agar dilution method; how it was run: as §2
Bacteroides stercoris [3] = assay: Antibacterial activity against Bacteroides stercoris isolated from patient with diabetic foot infection after 44 to 48 hrs by agar dilution method; how it was run: as §1
Parabacteroides merdae = assay: Antibacterial activity against Parabacteroides merdae isolated from patient with diabetic foot infection assessed as percent resistant isolates after 44 to 48 hrs by agar dilution method; how it was run: as §2
[4] = test system: Anaerocolumna aminovalerica; assay: Antibacterial activity against Clostridium aminovalericum isolated from patient with diabetic foot infection assessed as percent resistant isolates after 44 to 48 hrs by agar dilution method; how it was run: as §2
Clostridium perfringens = assay: Antibacterial activity against Clostridium perfringens isolated from patient with diabetic foot infection after 44 to 48 hrs by agar dilution method; how it was run: as §2
Bacteroides uniformis [5] = assay: Antibacterial activity against Bacteroides uniformis isolated from patient with diabetic foot infection assessed as percent resistant isolates after 44 to 48 hrs by agar dilution method; how it was run: as §2
Phocaeicola vulgatus = assay: Antibacterial activity against Bacteroides vulgatus isolated from patient with diabetic foot infection assessed as percent resistant isolates after 44 to 48 hrs by agar dilution method; how it was run: as §2
Bacteroides fragilis [6] = assay: Antibacterial activity against Bacteroides fragilis isolated from patient with diabetic foot infection after 44 to 48 hrs by agar dilution method; how it was run: as §1
Anaerococcus prevotii [7] = assay: Antibacterial activity against Anaerococcus prevotii isolated from patient with diabetic foot infection assessed as percent resistant isolates after 44 to 48 hrs by agar dilution method; how it was run: as §2
Anaerococcus tetradius = assay: Antibacterial activity against Anaerococcus tetradius isolated from patient with diabetic foot infection assessed as percent resistant isolates after 44 to 48 hrs by agar dilution method; how it was run: as §2
Parvimonas micra [8] = assay: Antibacterial activity against Peptostreptococcus micros isolated from patient with diabetic foot infection after 44 to 48 hrs by agar dilution method; how it was run: as §1
Anaerococcus prevotii [9] = assay: Antibacterial activity against Anaerococcus prevotii isolated from patient with diabetic foot infection after 44 to 48 hrs by agar dilution method; how it was run: as §1
Lacrimispora sphenoides [10] = assay: Antibacterial activity against Clostridium sphenoides isolated from patient with diabetic foot infection after 44 to 48 hrs by agar dilution method; how it was run: as §1
Bacteroides fragilis [11] = assay: Antibacterial activity against Bacteroides fragilis isolated from patient with diabetic foot infection assessed as percent resistant isolates after 44 to 48 hrs by agar dilution method; how it was run: as §2
Anaerococcus vaginalis = assay: Antibacterial activity against Anaerococcus vaginalis isolated from patient with diabetic foot infection after 44 to 48 hrs by agar dilution method; how it was run: as §1
Bacteroides caccae [12] = assay: Antibacterial activity against Bacteroides caccae isolated from patient with diabetic foot infection after 44 to 48 hrs by agar dilution method; how it was run: as §1
Lacrimispora sphenoides [13] = assay: Antibacterial activity against Clostridium sphenoides isolated from patient with diabetic foot infection assessed as percent resistant isolates after 44 to 48 hrs by agar dilution method; how it was run: as §2
Prevotella bivia = assay: Antibacterial activity against Prevotella bivia isolated from patient with diabetic foot infection after 44 to 48 hrs by agar dilution method; how it was run: as §1
Cutibacterium acnes [14] = assay: Antibacterial activity against Propionibacterium acnes isolated from patient with diabetic foot infection after 44 to 48 hrs by agar dilution method; how it was run: as §1
[15] = test system: Parabacteroides distasonis; assay: Antibacterial activity against Parabacteroides distasonis isolated from patient with diabetic foot infection after 44 to 48 hrs by agar dilution method; how it was run: as §1
Porphyromonas somerae = assay: Antibacterial activity against Porphyromonas somerae isolated from patient with diabetic foot infection after 44 to 48 hrs by agar dilution method; how it was run: as §1
Bacteroides stercoris [16] = assay: Antibacterial activity against Bacteroides stercoris isolated from patient with diabetic foot infection assessed as percent resistant isolates after 44 to 48 hrs by agar dilution method; how it was run: as §2
[17] = test system: Clostridium malenominatum; assay: Antibacterial activity against Clostridium malenominatum isolated from patient with diabetic foot infection after 44 to 48 hrs by agar dilution method; how it was run: as §1
Bacteroides caccae [18] = assay: Antibacterial activity against Bacteroides caccae isolated from patient with diabetic foot infection assessed as percent resistant isolates after 44 to 48 hrs by agar dilution method; how it was run: as §2
Bacteroides uniformis [19] = assay: Antibacterial activity against Bacteroides uniformis isolated from patient with diabetic foot infection after 44 to 48 hrs by agar dilution method; how it was run: as §1
[Clostridium] innocuum = Antibacterial activity against Clostridium innocuum isolated from patient with diabetic foot infection assessed as percent resistant isolates after 44 to 48 hrs by agar dilution method; how it was run: as §2
Finegoldia magna [20] = assay: Antibacterial activity against Finegoldia magna isolated from patient with diabetic foot infection assessed as percent resistant isolates after 44 to 48 hrs by agar dilution method; how it was run: as §2
[21] = test system: Bacteroides thetaiotaomicron; assay: Antibacterial activity against Bacteroides thetaiotaomicron isolated from patient with diabetic foot infection after 44 to 48 hrs by agar dilution method; how it was run: as §1
[22] = test system: Peptostreptococcus anaerobius; assay: Antibacterial activity against Peptostreptococcus anaerobius isolated from patient with diabetic foot infection assessed as percent resistant isolates after 44 to 48 hrs by agar dilution method; how it was run: as §2
[23] = test system: Porphyromonas asaccharolytica; assay: Antibacterial activity against Porphyromonas asaccharolyticus isolated from patient with diabetic foot infection assessed as percent resistant isolates after 44 to 48 hrs by agar dilution method; how it was run: as §2
[24] = test system: Peptoniphilus asaccharolyticus; assay: Antibacterial activity against Peptoniphilus asaccharolyticus isolated from patient with diabetic foot infection assessed as percent resistant isolates after 44 to 48 hrs by agar dilution method; how it was run: as §2
[25] = test system: Bacteroides thetaiotaomicron; assay: Antibacterial activity against Bacteroides thetaiotaomicron isolated from patient with diabetic foot infection assessed as percent resistant isolates after 44 to 48 hrs by agar dilution method; how it was run: as §2
[26] = test system: Peptoniphilus asaccharolyticus; assay: Antibacterial activity against Peptoniphilus asaccharolyticus isolated from patient with diabetic foot infection after 44 to 48 hrs by agar dilution method; how it was run: as §1
Cutibacterium acnes [27] = assay: Antibacterial activity against Propionibacterium acnes isolated from patient with diabetic foot infection assessed as percent resistant isolates after 44 to 48 hrs by agar dilution method; how it was run: as §2
Finegoldia magna [28] = assay: Antibacterial activity against Finegoldia magna isolated from patient with diabetic foot infection after 44 to 48 hrs by agar dilution method; how it was run: as §1

CCC[C@@H]1C[C@@H](C(=O)N[C@@H]([C@H]2O[C@H](SC)[C@H](O)[C@@H](O)[C@H]2O)[C@H](C)Cl)N(C)C1 [CLINDAMYCIN]
0.125 µg/mL: MIC50 (Parvimonas micra [8]) | MIC50 (Anaerococcus prevotii [9]) | MIC50 (Anaerococcus vaginalis) | MIC50 [26]
≤ 0.03 µg/mL: MIC50 (Prevotella bivia) | MIC50 (Cutibacterium acnes [14]) | MIC50 (Porphyromonas somerae)
20%: Activity [2] | Activity (Parabacteroides merdae) | Activity (Bacteroides uniformis [5]) | Activity (Phocaeicola vulgatus) | Activity (Bacteroides stercoris [16]) | Activity (Bacteroides caccae [18]) | Activity [25]
2 µg/mL: MIC50 (Bacteroides ovatus) | MIC50 (Bacteroides stercoris [3]) | MIC90 (Bacteroides fragilis [6]) | MIC50 (Bacteroides caccae [12]) | MIC90 (Cutibacterium acnes [14]) | MIC50 [15] | MIC50 (Bacteroides uniformis [19]) | MIC50 [21] | MIC90 (Finegoldia magna [28])
64 µg/mL: MIC90 (Anaerococcus prevotii [9]) | MIC90 (Anaerococcus vaginalis) | MIC90 (Porphyromonas somerae)
0%: Activity (Parvimonas micra [1]) | Activity (Finegoldia magna [20]) | Activity [22] | Activity (Cutibacterium acnes [27])
23%: Activity [4] | Activity (Lacrimispora sphenoides [13]) | Activity ([Clostridium] innocuum)
16 µg/mL: MIC90 (Lacrimispora sphenoides [10]) | MIC90 [17]
1 µg/mL: MIC50 (Clostridium perfringens) | MIC90 (Clostridium perfringens)
18%: Activity (Anaerococcus prevotii [7]) | Activity (Anaerococcus tetradius)
> 64 µg/mL: MIC90 (Bacteroides ovatus) | MIC90 (Bacteroides stercoris [3]) | MIC90 (Bacteroides caccae [12]) | MIC90 (Prevotella bivia) | MIC90 [15] | MIC90 (Bacteroides uniformis [19]) | MIC90 [21] | MIC90 [26]
10%: Activity (Bacteroides fragilis [11])
0.5 µg/mL: MIC50 (Bacteroides fragilis [6]) | MIC90 (Parvimonas micra [8]) | MIC50 (Lacrimispora sphenoides [10]) | MIC50 [17] | MIC50 (Finegoldia magna [28])
25%: Activity [24]
12%: Activity [23]

C[C@@H](O)[C@H]1C(=O)N2C(C(=O)O)=C(S[C@@H]3CN[C@H](CNS(N)(=O)=O)C3)[C@H](C)[C@H]12 [DORIPENEM]
0.03 µg/mL: MIC90 (Clostridium perfringens) | MIC90 (Porphyromonas somerae)
≤ 0.015 µg/mL: MIC50 (Clostridium perfringens) | MIC50 (Anaerococcus prevotii [9]) | MIC50 (Anaerococcus vaginalis) | MIC50 (Porphyromonas somerae) | MIC50 [26]
0.06 µg/mL: MIC50 (Parvimonas micra [8]) | MIC90 (Anaerococcus prevotii [9]) | MIC50 (Lacrimispora sphenoides [10]) | MIC90 (Anaerococcus vaginalis) | MIC50 (Prevotella bivia) | MIC50 (Cutibacterium acnes [14]) | MIC50 [17] | MIC90 [26] | MIC50 (Finegoldia magna [28])
0%: Activity (Parvimonas micra [1]) | Activity [2] | Activity (Parabacteroides merdae) | Activity [4] | Activity (Bacteroides uniformis [5]) | Activity (Phocaeicola vulgatus) | Activity (Anaerococcus prevotii [7]) | Activity (Anaerococcus tetradius) | Activity (Bacteroides fragilis [11]) | Activity (Lacrimispora sphenoides [13]) | Activity (Bacteroides stercoris [16]) | Activity (Bacteroides caccae [18]) | Activity ([Clostridium] innocuum) | Activity (Finegoldia magna [20]) | Activity [22] | Activity [23] | Activity [24] | Activity [25] | Activity (Cutibacterium acnes [27])
0.125 µg/mL: MIC90 (Prevotella bivia) | MIC90 (Cutibacterium acnes [14]) | MIC90 (Finegoldia magna [28])
0.25 µg/mL: MIC50 (Bacteroides ovatus) | MIC50 (Bacteroides stercoris [3]) | MIC50 (Bacteroides fragilis [6]) | MIC90 (Bacteroides fragilis [6]) | MIC90 (Parvimonas micra [8]) | MIC50 (Bacteroides caccae [12]) | MIC50 [15] | MIC50 (Bacteroides uniformis [19]) | MIC50 [21]
1 µg/mL: MIC90 (Bacteroides ovatus) | MIC90 (Bacteroides stercoris [3]) | MIC90 (Lacrimispora sphenoides [10]) | MIC90 (Bacteroides caccae [12]) | MIC90 [15] | MIC90 [17] | MIC90 (Bacteroides uniformis [19]) | MIC90 [21]
